Reference: ChEMBL document CHEMBL1140069, “In vitro antifungal activity of polyfunctionalized 2-(hetero)arylquinolines prepared through imino Diels-Alder reactions” (2008)

Assays:
Format in all cases: functional
Candida albicans [1] = assay: Antimicrobial activity against Candida albicans C130 isolate at 6.25 ug/ml after 24 hrs
Summary of the method: (§1)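 Growth-inhibition microplate test. Strains are grown on Sabouraud-chloramphenicol agar for 48 h at 30 °C, and inoculum is added to RPMI-1640 containing compound at a final 100–6.25, with DMSO ≤2%. Each strain has a growth control (same DMSO, no compound) and a sterility control.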

Candida albicans [2] = assay: Antimicrobial activity against Candida albicans C127 isolate at 50 ug/ml after 24 hrs; conditions: C127, 24 h; summary of the method: as §1
Pichia kudriavzevii [3] = assay: Antimicrobial activity against Candida krusei C117 isolate at 50 ug/ml after 24 hrs
Summary of the method: (§2)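 Percent growth inhibition in 96-well microplates. Compound stocks in DMSO (≤2%) were diluted in RPMI-1640 to final 100–6.25 µg/mL, and 100 µL inoculum was added (final 200 µL). Controls were a growth well (inoculum with matching DMSO, no compound) and a sterility well (no inoculum). Inhibition was calculated against growth and sterility wells.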

Candida parapsilosis [4] = assay: Antimicrobial activity against Candida parapsilosis C124 isolate at 50 ug/ml after 24 hrs; conditions: Lodderomyces parapsilosis; summary of the method: as §2
Nakaseomyces glabratus [5] = assay: Antimicrobial activity against Candida glabrata C115 isolate at 12.5 ug/ml after 24 hrs; summary of the method: as §1
Candida albicans [6] = assay: Antimicrobial activity against Candida albicans C129 isolate at 25 ug/ml after 24 hrs; summary of the method: as §1
Nakaseomyces glabratus [7] = assay: Antimicrobial activity against Candida glabrata C115 isolate at 50 ug/ml after 24 hrs; summary of the method: as §2
Candida albicans [8] = assay: Antimicrobial activity against Candida albicans C130 isolate at 25 ug/ml after 24 hrs; summary of the method: as §1
Candida albicans [9] = assay: Antimicrobial activity against Candida albicans C130 isolate at 12.5 ug/ml after 24 hrs; summary of the method: as §1
Candida albicans [10] = assay: Antimicrobial activity against Candida albicans C129 isolate at 50 ug/ml after 24 hrs; summary of the method: as §1
Candida albicans [11] = assay: Antimicrobial activity against Candida albicans C127 isolate at 100 ug/ml after 24 hrs; conditions: C127, 24 h; summary of the method: as §1
Candida tropicalis [12] = assay: Antimicrobial activity against Candida tropicalis C131 isolate at 6.25 ug/ml after 24 hrs; summary of the method: as §2
Candida tropicalis [13] = assay: Antimicrobial activity against Candida tropicalis C131 isolate at 12.5 ug/ml after 24 hrs; summary of the method: as §2
Nakaseomyces glabratus [14] = assay: Antimicrobial activity against Candida glabrata C115 isolate at 6.25 ug/ml after 24 hrs; summary of the method: as §2
Candida albicans [15] = assay: Antimicrobial activity against Candida albicans C128 isolate at 25 ug/ml after 24 hrs; summary of the method: as §1
Pichia kudriavzevii [16] = assay: Antimicrobial activity against Candida krusei C117 isolate at 25 ug/ml after 24 hrs; summary of the method: as §2
Candida albicans [17] = assay: Antimicrobial activity against Candida albicans C127 isolate at 25 ug/ml after 24 hrs; conditions: C127, 24 h; summary of the method: as §1
Candida parapsilosis [18] = assay: Antimicrobial activity against Candida parapsilosis C124 isolate at 25 ug/ml after 24 hrs; conditions: Lodderomyces parapsilosis; summary of the method: as §2
Candida parapsilosis [19] = assay: Antimicrobial activity against Candida parapsilosis C124 isolate at 100 ug/ml after 24 hrs; conditions: Lodderomyces parapsilosis; summary of the method: as §2
Candida albicans [20] = assay: Antimicrobial activity against Candida albicans C128 isolate at 100 ug/ml after 24 hrs; summary of the method: as §1
Pichia kudriavzevii [21] = assay: Antimicrobial activity against Candida krusei C117 isolate at 12.5 ug/ml after 24 hrs; summary of the method: as §2
Candida albicans [22] = assay: Antimicrobial activity against Candida albicans C130 isolate at 50 ug/ml after 24 hrs; summary of the method: as §1
Nakaseomyces glabratus [23] = assay: Antimicrobial activity against Candida glabrata C115 isolate at 100 ug/ml after 24 hrs; summary of the method: as §1
Candida albicans [24] = assay: Antimicrobial activity against Candida albicans C128 isolate at 50 ug/ml after 24 hrs; summary of the method: as §1
Candida tropicalis [25] = assay: Antimicrobial activity against Candida tropicalis C131 isolate at 100 ug/ml after 24 hrs; summary of the method: as §2
Candida tropicalis [26] = assay: Antimicrobial activity against Candida tropicalis C131 isolate at 25 ug/ml after 24 hrs; summary of the method: as §2
Candida albicans [27] = assay: Antimicrobial activity against Candida albicans C128 isolate at 6.25 ug/ml after 24 hrs; summary of the method: as §1

Row | Structure (SMILES) | inhibition at 6.25 µg/mL (Candida albicans [1]) | inhibition at 50 µg/mL (Candida albicans [2]) | inhibition at 50 µg/mL (Pichia kudriavzevii [3]) | inhibition at 50 µg/mL (Candida parapsilosis [4]) | inhibition at 12.5 µg/mL (Nakaseomyces glabratus [5]) | inhibition at 25 µg/mL (Candida albicans [6]) | inhibition at 50 µg/mL (Nakaseomyces glabratus [7]) | inhibition at 25 µg/mL (Candida albicans [8]) | inhibition at 12.5 µg/mL (Candida albicans [9]) | inhibition at 50 µg/mL (Candida albicans [10]) | inhibition at 100 µg/mL (Candida albicans [11]) | inhibition at 6.25 µg/mL (Candida tropicalis [12]) | inhibition at 12.5 µg/mL (Candida tropicalis [13]) | inhibition at 6.25 µg/mL (Nakaseomyces glabratus [14]) | inhibition at 25 µg/mL (Candida albicans [15]) | inhibition at 25 µg/mL (Pichia kudriavzevii [16]) | inhibition at 25 µg/mL (Candida albicans [17]) | inhibition at 25 µg/mL (Candida parapsilosis [18]) | inhibition at 100 µg/mL (Candida parapsilosis [19]) | inhibition at 100 µg/mL (Candida albicans [20]) | further results
1 | c1ccc2nc(-c3ccncc3)ccc2c1 | 0% | 65% | 3% | 5% | 1% | 50% | 4% | 48% | 2% | 82% | 80% | 22% | 54% | 0% | 0% | 0% | 0% | 0% | 55% | 88% | inhibition at 12.5 µg/mL (Pichia kudriavzevii [21]): 0%; inhibition at 50 µg/mL (Candida albicans [22]): 84%; inhibition at 100 µg/mL (Nakaseomyces glabratus [23]): 75%; inhibition at 50 µg/mL (Candida albicans [24]): 15%; inhibition at 100 µg/mL (Candida tropicalis [25]): 100%; inhibition at 25 µg/mL (Candida tropicalis [26]): 60%; inhibition at 6.25 µg/mL (Candida albicans [27]): 0%
2 | Cc1cc(-c2ccncc2)nc2ccccc12 | 0% | 65% | 3% | 5% | 1% | 50% | 4% | 48% | 2% | 82% | 80% | 22% | 54% | 0% | 0% | 0% | 0% | 0% | 55% | 88% | inhibition at 12.5 µg/mL (Pichia kudriavzevii [21]): 0%; inhibition at 50 µg/mL (Candida albicans [22]): 84%; inhibition at 100 µg/mL (Nakaseomyces glabratus [23]): 75%; inhibition at 50 µg/mL (Candida albicans [24]): 15%; inhibition at 100 µg/mL (Candida tropicalis [25]): 100%; inhibition at 25 µg/mL (Candida tropicalis [26]): 60%; inhibition at 6.25 µg/mL (Candida albicans [27]): 0%
